Laboratory results: ChEMBL document CHEMBL2086265, “Design of inhibitors of Helicobacter pylori glutamate racemase as selective antibacterial agents: incorporation of imidazoles onto a core pyrazolopyrimidinedione scaffold to improve bioavailabilty” (Bioorg Med Chem Lett, 2012)
Converted amounts (≈) assume the structure as drawn.

How the values were obtained:
[1] = target: T1, Glutamate racemase (Helicobacter pylori J99, UniProt Q9ZLT0); assay: Inhibition of Helicobacter pylori J99 glutamate racemase
T1 sequence (Q9ZLT0 whole entry): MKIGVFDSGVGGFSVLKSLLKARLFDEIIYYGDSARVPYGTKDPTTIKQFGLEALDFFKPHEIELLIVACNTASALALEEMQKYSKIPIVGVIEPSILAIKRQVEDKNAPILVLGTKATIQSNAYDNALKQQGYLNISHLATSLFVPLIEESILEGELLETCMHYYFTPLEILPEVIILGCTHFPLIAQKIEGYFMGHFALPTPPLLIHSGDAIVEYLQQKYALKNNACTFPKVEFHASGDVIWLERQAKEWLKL
Outline: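 The racemase was expressed from the murI gene of H. pylori J99 chromosomal DNA. IC50 was taken as the mean of duplicate determinations, using a method cited from earlier work.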

[2] = system: Helicobacter pylori; assay: Antibacterial activity against AcrAB-TolC efflux pump-dificient Helicobacter pylori; type: functional
[3] = Intrinsic clearance in human liver microsomes at 2 uM assessed per mg of protein; type: ADME, Microsome; settings: read-out: CLH
[4] = Intrinsic clearance in mouse liver microsomes at 2 uM assessed per mg of protein; type: ADME, Microsome; settings: read-out: CLH
[5] = system: Helicobacter pylori; assay: Antibacterial activity against wild type Helicobacter pylori 055; type: functional
[6] = system: Helicobacter pylori; assay: Ratio of MIC for wild type Helicobacter pylori 055 to MIC for AcrAB-TolC efflux pump-dificient Helicobacter pylori

IC50 [1] [nM]	MIC [2] [µg/mL]	microsomal CLint at 2 µM [3] [µL/min/mg]	microsomal CLint at 2 µM [4] [µL/min/mg]	MIC [5] [µg/mL]	Structure (SMILES)	Ratio [6]
470	32 (≈ 55.2 µM)	> 100	> 100	32 (≈ 55.2 µM)	Cn1cc(C#N)cc1-c1c2c(=O)n(CCn3cccn3)c(=O)n(CC3CC3)c2nn1Cc1ccnc2ccc(Cl)cc12	–
280	–	34	> 100	8 (≈ 15.7 µM)	Cc1sc(N)nc1-c1c2c(=O)n(C)c(=O)n(CC3CC3)c2nn1Cc1ccnc2ccc(Cl)cc12	–
260	4 (≈ 6.62 µM)	41	> 100	64 (≈ 106 µM)	Cn1cc(C#N)cc1-c1c2c(=O)n(CC#CCn3ccnc3)c(=O)n(CC3CC3)c2nn1Cc1ccnc2ccc(Cl)cc12	–
86	–	94	> 100	4 (≈ 7.97 µM)	CC(C)Cn1c(=O)n(C)c(=O)c2c(-c3cc(C#N)cn3C)n(Cc3ccnc4ccc(Cl)cc34)nc21	–
150	2 (≈ 3.7 µM)	–	–	2 (≈ 3.7 µM)	Cn1cc(C#N)nc1-c1c2c(=O)n(CC3CC3)c(=O)n(CC3CC3)c2nn1Cc1ccnc2ccc(Cl)cc12	<=2
120	4 (≈ 6.62 µM)	> 100	> 100	8 (≈ 13.2 µM)	Cn1cc(C#N)cc1-c1c2c(=O)n(CC#CCn3cccn3)c(=O)n(CC3CC3)c2nn1Cc1ccnc2ccc(Cl)cc12	–
180	2 (≈ 3.88 µM)	51	< 14	2 (≈ 3.88 µM)	CCn1c(=O)c2c(-c3nc(C#N)cn3C)n(Cc3ccnc4ccc(Cl)cc34)nc2n(CC2CC2)c1=O	<=2
810	4 (≈ 8.39 µM)	32	< 14	8 (≈ 16.8 µM)	Cn1ncnc1-c1c2c(=O)n(C)c(=O)n(CC3CC3)c2nn1Cc1ccnc2ccc(Cl)cc12	–
250	4 (≈ 7.59 µM)	< 14	< 14	8 (≈ 15.2 µM)	Cn1cc(C#N)nc1-c1c2c(=O)n(C3CC3)c(=O)n(CC3CC3)c2nn1Cc1ccnc2ccc(Cl)cc12	–
740	–	< 14	61	> 32	Cc1nc(N)sc1-c1c2c(=O)n(C)c(=O)n(CC3CC3)c2nn1Cc1ccnc2ccc(Cl)cc12	–
170	16 (≈ 26.7 µM)	> 100	> 100	64 (≈ 107 µM)	Cn1cncc1-c1c2c(=O)n(CC#CCN3CCOCC3)c(=O)n(CC3CC3)c2nn1Cc1ccnc2ccc(Cl)cc12	–
230	–	< 14	64	8 (≈ 16.8 µM)	Cn1cnnc1-c1c2c(=O)n(C)c(=O)n(CC3CC3)c2nn1Cc1ccnc2ccc(Cl)cc12	–
670	16 (≈ 27.5 µM)	> 100	> 100	16 (≈ 27.5 µM)	Cn1cc(C#N)cc1-c1c2c(=O)n(CCn3ccnn3)c(=O)n(CC3CC3)c2nn1Cc1ccnc2ccc(Cl)cc12	–
460	8 (≈ 15.6 µM)	21	65	8 (≈ 15.6 µM)	C#CC(C)n1c(=O)c2c(-c3cncn3C)n(Cc3ccnc4ccc(Cl)cc34)nc2n(CC2CC2)c1=O (configuration not stated)	<=2
220	16 (≈ 31.7 µM)	53	51	16 (≈ 31.7 µM)	CC(C)n1c(=O)c2c(-c3cncn3C)n(Cc3ccnc4ccc(Cl)cc34)nc2n(CC2CC2)c1=O	<=2
54	16 (≈ 30.2 µM)	> 100	> 100	64 (≈ 121 µM)	Cn1cncc1-c1c2c(=O)n(CC#CCO)c(=O)n(CC3CC3)c2nn1Cc1ccnc2ccc(Cl)cc12	–
55	1 (≈ 1.9 µM)	< 14	96	8 (≈ 15.2 µM)	Cn1cc(C#N)cc1-c1c2c(=O)n(CC#N)c(=O)n(CC3CC3)c2nn1Cc1ccnc2ccc(Cl)cc12	–
260	–	> 100	> 100	18 (≈ 37.7 µM)	CC(C)Cn1c(=O)n(C)c(=O)c2c(-c3cccn3C)n(Cc3ccnc4ccc(Cl)cc34)nc21	–
120	–	–	–	4 (≈ 9.04 µM)	CC(C)Cn1c(=O)n(C)c(=O)c2c(-c3cncn3C)n(Cc3cccc4ccccc34)nc21	–
240	8 (≈ 15.2 µM)	26	> 100	4 (≈ 7.58 µM)	CC(C)n1c(=O)c2c(-c3cc(C#N)cn3C)n(Cc3ccnc4ccc(Cl)cc34)nc2n(CC2CC2)c1=O	<=2

IC50 [1] [nM]	MIC [2] [µg/mL]	microsomal CLint at 2 µM [3] [µL/min/mg]	microsomal CLint at 2 µM [4] [µL/min/mg]	MIC [5] [µg/mL]	Structure (SMILES)	Ratio [6]
69	0.9 (≈ 1.74 µM)	< 14	44	2 (≈ 3.88 µM)	Cn1cncc1-c1c2c(=O)n(CC3CC3)c(=O)n(CC3CC3)c2nn1Cc1ccnc2ccc(Cl)cc12	<=2
56	0.8 (≈ 1.59 µM)	25	49	1 (≈ 1.99 µM)	C=CCn1c(=O)c2c(-c3cncn3C)n(Cc3ccnc4ccc(Cl)cc34)nc2n(CC2CC2)c1=O	<=2
87	2 (≈ 3.99 µM)	< 14	87	4 (≈ 7.98 µM)	Cn1cc(C#N)nc1-c1c2c(=O)n(C)c(=O)n(CC3CC3)c2nn1Cc1ccnc2ccc(Cl)cc12	–
250	4 (≈ 7.59 µM)	> 100	> 100	2 (≈ 3.8 µM)	C=CCn1c(=O)c2c(-c3nc(C#N)cn3C)n(Cc3ccnc4ccc(Cl)cc34)nc2n(CC2CC2)c1=O	<=2
220	2 (≈ 3.99 µM)	38	63	2 (≈ 3.99 µM)	Cc1oc(C#N)cc1-c1c2c(=O)n(C)c(=O)n(CC3CC3)c2nn1Cc1ccnc2ccc(Cl)cc12	<=2
80	0.13 (≈ 0.247 µM)	30	33	2 (≈ 3.8 µM)	Cn1cc(C#N)cc1-c1c2c(=O)n(C3CC3)c(=O)n(CC3CC3)c2nn1Cc1ccnc2ccc(Cl)cc12	–
51	4 (≈ 6.42 µM)	> 100	> 100	16 (≈ 25.7 µM)	Cn1cc(C#N)cc1-c1c2c(=O)n(CC#CCN3CCOCC3)c(=O)n(CC3CC3)c2nn1Cc1ccnc2ccc(Cl)cc12	–
79	2 (≈ 3.98 µM)	< 14	6	8 (≈ 15.9 µM)	Cn1cncc1-c1c2c(=O)n(C3CC3)c(=O)n(CC3CC3)c2nn1Cc1ccnc2ccc(Cl)cc12	–
220	–	20	> 100	8 (≈ 16.8 µM)	Cc1c[nH]nc1-c1c2c(=O)n(C)c(=O)n(CC3CC3)c2nn1Cc1ccnc2ccc(Cl)cc12	–
70	1 (≈ 1.9 µM)	33	76	1.5 (≈ 2.85 µM)	C=CCn1c(=O)c2c(-c3cc(C#N)cn3C)n(Cc3ccnc4ccc(Cl)cc34)nc2n(CC2CC2)c1=O	<=2
13	16 (≈ 26.4 µM)	> 100	> 100	8 (≈ 13.2 µM)	Cn1cc(C#N)cc1-c1c2c(=O)n(CC#CCn3cncn3)c(=O)n(CC3CC3)c2nn1Cc1ccnc2ccc(Cl)cc12	–
28	0.3 (≈ 0.573 µM)	< 14	16	0.75 (≈ 1.43 µM)	C#CCn1c(=O)c2c(-c3cc(C#N)cn3C)n(Cc3ccnc4ccc(Cl)cc34)nc2n(CC2CC2)c1=O	<=2
900	–	92	> 100	32 (≈ 67.2 µM)	Cc1nc[nH]c1-c1c2c(=O)n(C)c(=O)n(CC3CC3)c2nn1Cc1ccnc2ccc(Cl)cc12	–
60	0.25 (≈ 0.499 µM)	59	> 100	1 (≈ 2 µM)	Cc1cc(C#N)oc1-c1c2c(=O)n(C)c(=O)n(CC3CC3)c2nn1Cc1ccnc2ccc(Cl)cc12	–
63	2 (≈ 3.89 µM)	47	44	8 (≈ 15.6 µM)	CC#CCn1c(=O)c2c(-c3cncn3C)n(Cc3ccnc4ccc(Cl)cc34)nc2n(CC2CC2)c1=O	–
170	–	17	> 100	4 (≈ 8.37 µM)	CC(C)Cn1c(=O)n(C)c(=O)c2c(-c3cncn3C)n(Cc3ccnc4ccc(Cl)cc34)nc21	–
88	16 (≈ 30.2 µM)	> 100	> 100	64 (≈ 121 µM)	Cn1cc(C#N)cc1-c1c2c(=O)n(CCO)c(=O)n(CC3CC3)c2nn1Cc1ccnc2ccc(Cl)cc12	–
57	16 (≈ 28.9 µM)	> 100	> 100	32 (≈ 57.8 µM)	Cn1cc(C#N)cc1-c1c2c(=O)n(CC#CCO)c(=O)n(CC3CC3)c2nn1Cc1ccnc2ccc(Cl)cc12	–
72	1 (≈ 2.04 µM)	< 14	15	4 (≈ 8.16 µM)	CCn1c(=O)c2c(-c3cncn3C)n(Cc3ccnc4ccc(Cl)cc34)nc2n(CC2CC2)c1=O	–
39	–	19	53	3 (≈ 5.8 µM)	CC(=O)c1cc(-c2c3c(=O)n(C)c(=O)n(CC4CC4)c3nn2Cc2ccnc3ccc(Cl)cc23)n(C)c1	–
